The target of one series is T1, Urea transporter 2 (Rattus norvegicus, UniProt Q62668).
T1 sequence (Q62668 whole entry): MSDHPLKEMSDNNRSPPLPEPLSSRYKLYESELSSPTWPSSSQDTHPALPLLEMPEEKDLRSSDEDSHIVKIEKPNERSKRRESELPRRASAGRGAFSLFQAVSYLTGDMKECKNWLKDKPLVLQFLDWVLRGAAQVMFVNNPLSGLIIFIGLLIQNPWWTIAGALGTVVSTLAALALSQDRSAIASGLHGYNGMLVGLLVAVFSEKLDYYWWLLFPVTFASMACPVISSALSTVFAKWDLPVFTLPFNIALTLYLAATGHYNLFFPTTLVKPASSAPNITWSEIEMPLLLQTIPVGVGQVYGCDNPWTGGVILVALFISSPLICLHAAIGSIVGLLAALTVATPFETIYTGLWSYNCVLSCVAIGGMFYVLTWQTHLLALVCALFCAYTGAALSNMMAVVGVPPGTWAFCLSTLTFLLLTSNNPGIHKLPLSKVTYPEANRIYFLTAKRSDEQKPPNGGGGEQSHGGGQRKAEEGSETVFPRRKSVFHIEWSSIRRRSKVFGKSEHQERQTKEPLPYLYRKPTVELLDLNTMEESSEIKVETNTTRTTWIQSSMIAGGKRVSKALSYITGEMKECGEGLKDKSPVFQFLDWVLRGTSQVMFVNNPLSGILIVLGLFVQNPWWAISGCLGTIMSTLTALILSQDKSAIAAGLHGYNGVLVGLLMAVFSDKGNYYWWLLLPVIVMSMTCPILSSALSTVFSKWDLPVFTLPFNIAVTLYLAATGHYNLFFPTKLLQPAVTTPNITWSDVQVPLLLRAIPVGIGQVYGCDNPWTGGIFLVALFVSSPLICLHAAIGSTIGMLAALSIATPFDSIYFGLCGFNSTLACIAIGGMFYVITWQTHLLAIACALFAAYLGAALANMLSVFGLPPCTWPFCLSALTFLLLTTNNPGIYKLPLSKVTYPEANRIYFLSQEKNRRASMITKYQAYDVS
The experiment in a line: Inhibition of rat UT-A1 expressed in MDCK cells incubated for 15 mins by fluorescence plate reader assay. It is filed as cell-based.

Another series deals with MDCK. The experiment in a line: Cytotoxicity against dog MDCK cells at 10 uM after 24 hrs by alamar blue assay. It is filed as cell-based, Canis lupus familiaris. The gist of the method:
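MDCK cells stably co-expressing rat UT-A1, YFP-H148Q/V163S and human AQP1 grown 24 h at 37 °C, then exposed to compound at 10 µM for 24 h; viability read by AlamarBlue; mean ± SEM, n = 3.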
(In general: The colour change of resazurin is a common sign of viable cells or microbes.)

The target in another series is T2, Urea transporter 1 (Rattus norvegicus, UniProt P97689).
T2 sequence (P97689 whole entry): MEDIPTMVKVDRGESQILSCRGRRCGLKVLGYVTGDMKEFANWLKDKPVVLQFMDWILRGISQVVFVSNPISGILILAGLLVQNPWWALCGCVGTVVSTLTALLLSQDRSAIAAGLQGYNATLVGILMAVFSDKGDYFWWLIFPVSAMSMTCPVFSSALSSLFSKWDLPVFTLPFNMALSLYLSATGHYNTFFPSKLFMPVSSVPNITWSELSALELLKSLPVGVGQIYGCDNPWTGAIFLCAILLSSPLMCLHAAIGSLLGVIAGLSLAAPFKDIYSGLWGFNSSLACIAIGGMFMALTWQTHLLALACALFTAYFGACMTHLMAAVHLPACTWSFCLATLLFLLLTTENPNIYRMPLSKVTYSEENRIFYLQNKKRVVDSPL
The experiment in a line: Inhibition of rat UT-B incubated for 15 mins. An outline of the steps:
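Rat whole blood diluted to ~1.5% hematocrit in PBS with 1.25 M acetamide and 5 mM glucose; compound incubated 15 min, then cells mixed into isomolar buffer; lysis read by absorbance at 710 nm. Isomolar buffer as non-lysed and 0.7 mM phloretin as lysed control; % lysis computed from these; mean ± SEM, n = 3.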

For series [1], the target named is T3, Urea transporter 2 (Rattus norvegicus) (UniProt Q62668).
T3 sequence (whole entry): T1 sequence (Q62668 whole entry)
The experiment in a line: Inhibition of rat UT-A1 expressed in MDCK cells at 0.5 uM by fluorescence plate reader assay. The note with it: time 100-500 sec. It is filed as cell-based. The gist of the method:
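MDCK cells stably expressing rat UT-A1, human AQP1 and YFP volume sensor; compound at 0.5 µM added at different times before assay; urea transport followed by YFP fluorescence on a plate reader; DMSO as 0% and phloretin as 100% inhibition.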

The target in series [2] is T3, Urea transporter 2 (Rattus norvegicus). The experiment in a line: Noncompetitive inhibition of rat UT-A1 expressed in MDCK cells assessed as inhibition of urea transport. It is filed as cell-based.
Series [3] in a line: Metabolic stability in Sprague-Dawley rat liver microsomes assessed as compound remaining at 5 uM preincubated for 5 mins followed by NADPH addition and measured at 15 mins by LC/MS analysis. The class given is ADME, Microsome. The conditions noted are these: time 20 min, read-out: Stabilty. An outline of the steps: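 Compound at 5 µM preincubated 5 min at 37 °C with male Sprague-Dawley rat liver microsomes (1 mg protein/mL) in 0.1 M PBS pH 7.4. 1 mM NADPH then added, incubation continued at 37 °C for set times, then chilled and EtOAc-extracted. Parent compound measured by LC/MS as peak area/internal standard ratio; mean ± SEM, n = 3.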

Series [4] addresses T3, Urea transporter 2 (Rattus norvegicus). The experiment in a line: Reversible inhibition of rat UT-A1 expressed in MDCK cells at 0.5 uM incubated for 15 mins followed by compound washing for 15 mins. It is filed as cell-based. An outline of the steps: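 MDCK cells stably expressing rat UT-A1, AQP1 and YFP sensor incubated with 0.5 µM compound for 15 min, washed with PBS for 15 min, then assayed for UT-A1 urea transport by fluorescence plate reader.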

pIC50: −log10 of the molar value. The source made the active and inactive calls. No cut-off for these calls is given here.

By pIC50 is commonly meant −log10 of the IC50, conventionally taken in molar units.

The molecule `CCc1nnc2c(Oc3ccc(NS(=O)(=O)c4cc(C)ccc4C)cc3)nc3ccccc3n12` gave a pIC50 against Urea transporter 2 of 6.12.

As for `CCCc1nnc2c(Oc3ccc(NS(=O)(=O)c4cc(C)ccc4C)cc3)nc3ccccc3n12`, the pIC50 on Urea transporter 2 is 6.30.

With `COc1ccc(Cl)c(S(=O)(=O)Nc2cccc(Nc3nc4ccccc4n4cnnc34)c2)c1`, at Urea transporter 2, the pIC50 is below 4.70.

Turning to `COc1ccc(Cl)cc1S(=O)(=O)Nc1ccc(Oc2nc3ccccc3n3cnnc23)cc1`, the pIC50 at Urea transporter 2 was 6.10; against Urea transporter 1, 5.40. Moreover, the Activity entry in the series with MDCK is “Non-Toxic”.

For the molecule `CCc1nnc2c(Oc3ccc(NS(=O)(=O)c4cc(C)ccc4OC)cc3)nc3ccccc3n12`, the pIC50 on Urea transporter 2 is 6.15.

Regarding `Cc1ccc(C)c(S(=O)(=O)Nc2ccc(Oc3nc4ccccc4n4c(C(C)C)nnc34)cc2)c1`, at Urea transporter 2, the pIC50 is 6.22.

With `COc1ccc(Cl)cc1S(=O)(=O)Nc1ccc2nc(SC)sc2c1`, the results for the pIC50 against Urea transporter 2 and against Urea transporter 1 were 5.30 and 5.00, respectively.

Regarding `O=S(=O)(Nc1ccc(Oc2nc3ccccc3n3cnnc23)cc1)c1cccc(Cl)c1`, at Urea transporter 2, the pIC50 is below 4.70.

Regarding `CCc1nnc2c(Oc3ccc(NS(=O)(=O)c4cc(Cl)ccc4OC)cc3)nc3cc(C)c(C)cc3n12`, the pIC50 at Urea transporter 2 was 5.85.

At Urea transporter 2, `Cc1ccc(C)c(S(=O)(=O)Nc2ccc(Oc3nc4ccccc4n4cnnc34)cc2)c1` had a pIC50 of 5.82.

For `COC(=O)c1sc2nc3c(cc2c1N)CN(Cc1ccccc1)CC3`, the pIC50 at Urea transporter 2 and against Urea transporter 1 was 5.52 each time.

`COc1ccc(Cl)cc1S(=O)(=O)Nc1cccc(Oc2nc3ccccc3n3cnnc23)c1` showed a pIC50 at Urea transporter 2 below 4.70.

In the case of `CCc1nnc2c(Oc3ccc(NS(=O)(=O)c4cc(Cl)ccc4OC)cc3)nc3ccccc3n12`, the pIC50 at Urea transporter 2 is 6.30.

Take `COc1ccc(Cl)cc1S(=O)(=O)Nc1ccc(Oc2nc3ccccc3n3c(C(C)C)nnc23)cc1`: at Urea transporter 2, the pIC50 is 6.52.

For the molecule `COc1ccc(Cl)cc1S(=O)(=O)Nc1ccc(Oc2nc3cc(F)c(F)cc3n3cnnc23)cc1`, at Urea transporter 2, the pIC50 is 5.92.

Molecule `CCCc1nnc2c(Oc3ccc(NS(=O)(=O)c4cc(C)ccc4OC)cc3)nc3ccccc3n12` gave a pIC50 at Urea transporter 2 of 6.40.

Regarding `O=C(Nc1ccon1)c1cc(-c2ccccc2)nc2ccccc12`, the negative-log IC50 (pIC50) is 5.70 at Urea transporter 2 and below 4.00 at Urea transporter 1.

As to `COc1ccc(C)cc1S(=O)(=O)Nc1ccc(Oc2nc3ccccc3n3cnnc23)cc1`, the pIC50 against Urea transporter 2 was 5.96.

With `Cc1ccc(C)c(S(=O)(=O)Nc2ccc(Oc3nc4ccccc4n4c(C)nnc34)cc2)c1`, the pIC50 at Urea transporter 2 is below 4.70.

On to `O=S(=O)(Nc1ccc(Oc2nc3ccccc3n3cnnc23)cc1)c1ccccc1OC(F)(F)F`, for which the pIC50 on Urea transporter 2 is 4.70.

`COc1ccc(Cl)cc1S(=O)(=O)Nc1ccc(Oc2nc3cc(C)c(C)cc3n3c(C(C)C)nnc23)cc1` had a pIC50 on Urea transporter 2 of 5.92.

Turning to `CCCc1nnc2c(Oc3ccc(NS(=O)(=O)c4cc(Cl)ccc4OC)cc3)nc3ccccc3n12`, the pIC50 against Urea transporter 2 is 6.82; against Urea transporter 1 it was 5.70. The inhibition entry in series [1], in series [2] and in series [4] was “Active” in each case. Further, in series [3], the remaining at 0.25 h, 5 µM turned out to be 40%. The Activity result with MDCK is “Non-Toxic”.

Consider `COc1ccc(Cl)c(S(=O)(=O)Nc2cccc(Oc3nc4ccccc4n4cnnc34)c2)c1`, for which, on Urea transporter 2, the pIC50 was below 4.70.

Molecule `CCCCc1nnc2c(Oc3ccc(NS(=O)(=O)c4cc(C)ccc4OC)cc3)nc3ccccc3n12` had a pIC50 against Urea transporter 2 of 6.40.

In the case of `COc1ccc(Cl)cc1S(=O)(=O)Nc1cccc(O)c1`, the pIC50 at Urea transporter 2 was 5.22; against Urea transporter 1 it was 4.85.

`COc1ccc(Cl)cc1S(=O)(=O)Nc1ccc(Oc2nc3cc(Cl)c(Cl)cc3n3cnnc23)cc1` gave a pIC50 against Urea transporter 2 below 4.70.

In the case of `CCCc1nnc2c(Oc3ccc(NS(=O)(=O)c4cc(Cl)ccc4OC)cc3)nc3cc(C)c(C)cc3n12`, the pIC50 against Urea transporter 2 is 6.40. Further, the remaining at 0.25 h, 5 µM in series [3] worked out at 25%.

The molecule `COc1ccc(C)cc1S(=O)(=O)Nc1ccc(Oc2nc3cc(F)c(F)cc3n3cnnc23)cc1` had a pIC50 against Urea transporter 2 of 5.82.

On Urea transporter 2, `CCOc1nnc2c(Oc3ccc(NS(=O)(=O)c4cc(Cl)ccc4OC)cc3)nc3ccccc3n12` gave a pIC50 of 5.92.

The molecule `CCOc1nnc2c(Oc3ccc(NS(=O)(=O)c4cc(C)ccc4OC)cc3)nc3ccccc3n12` had a pIC50 against Urea transporter 2 of 5.82. This pIC50 and that of the molecule before are within 0.2 log units of each other.

For `CC(=O)Nc1ccc(-c2noc(C3CCCN(C(=O)c4ccccc4F)C3)n2)cc1` (stereo not drawn), the pIC50 at Urea transporter 2 was 5.52; at Urea transporter 1 it was below 4.30.

`COc1ccc(Cl)cc1S(=O)(=O)Nc1ccc(Nc2nc3ccccc3n3cnnc23)cc1`: on Urea transporter 2, the pIC50 is below 4.70.

Turning to `COc1ccc(Cl)cc1S(=O)(=O)Nc1ccc(Oc2nc3ccccc3n3c(C)nnc23)cc1`, the pIC50 at Urea transporter 2 was below 4.70.

For `COc1ccc(-c2cccc(-c3ccn(Cc4csc(C)n4)n3)c2)nn1`, the pIC50 against Urea transporter 2 was 5.82; against Urea transporter 1, 4.51.

Consider `O=S(=O)(Nc1ccc(Oc2nc3ccccc3n3cnnc23)cc1)c1ccccc1Cl`, for which the pIC50 against Urea transporter 2 was 5.30.

Consider `CCCCc1nnc2c(Oc3ccc(NS(=O)(=O)c4cc(Cl)ccc4OC)cc3)nc3ccccc3n12`, for which the pIC50 at Urea transporter 2 is 6.70.

Regarding `COc1ccc(C)cc1S(=O)(=O)Nc1ccc(Oc2nc3ccccc3n3c(C)nnc23)cc1`, the pIC50 against Urea transporter 2 is below 4.70.

`CCCCc1nnc2c(Oc3ccc(NS(=O)(=O)c4cc(C)ccc4C)cc3)nc3ccccc3n12`: at Urea transporter 2, the pIC50 is 6.10.

For the molecule `COc1ccc(Cl)cc1S(=O)(=O)Nc1ccc(Oc2nc3cc(C)c(C)cc3n3cnnc23)cc1`, at Urea transporter 2, the pIC50 is 5.57.

As to `COc1ccc(C)cc1S(=O)(=O)Nc1ccc(Oc2nc3ccccc3n3c(C(C)C)nnc23)cc1`, at Urea transporter 2, the pIC50 is 6.30.

Consider `COc1ccc(Cl)c(S(=O)(=O)Nc2ccc(Nc3nc4ccccc4n4cnnc34)cc2)c1`, for which the pIC50 on Urea transporter 2 is below 4.70.

On to `COc1ccc(Cl)c(S(=O)(=O)Nc2ccc(Oc3nc4ccccc4n4cnnc34)cc2)c1`, for which the pIC50 at Urea transporter 2 was below 4.70.

On Urea transporter 2, `Cc1ccccc1S(=O)(=O)Nc1ccc(Oc2nc3ccccc3n3cnnc23)cc1` had a pIC50 of 5.10.

Source of the values: ChEMBL document CHEMBL4834390, “Nanomolar-Potency 1,2,4-Triazoloquinoxaline Inhibitors of the Kidney Urea Transporter UT-A1” (J Med Chem, 2018).
